According to ChEMBL document CHEMBL4715925, “Sulfamoylbenzamide-based Capsid Assembly Modulators for Selective Inhibition of Hepatitis B Viral Replication” (ACS Med Chem Lett, 2021):
Active and inactive are the calls of the source. The rule behind the calls is not given here.

Columns and labels:
[1] = system: Hepatitis B virus; test: Antiviral activity against Hepatitis B genotype D virus infected in HepG2 2.2.15 cells assessed as inhibition of viral DNA incubated for 5 days by qPCR analysis; type: functional, cell-based; settings: HepG2 2.2.15, 120 h
Summary of the method: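 HepG2.2.15 cells were incubated with compound for 5 days. HBV DNA was then purified from the culture supernatant and quantified by real-time PCR.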

[2] = Cytotoxicity against human HepG2 2.2.15 cells assessed as reduction in cell viability incubated for 5 days by MTT assay; type: cell-based; settings: time 5 day
Summary of the method: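 HepG2.2.15 cells were incubated with compound, then cell viability was measured. Mean ± SD of three independent experiments.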

[3] = Selectivity index, ratio of CC50 for human […] cells to EC50 for Hepatitis B virus; type: toxicity; settings: read-out: Ratio CC50/EC50
[4] = system: Hepatitis B virus; test: Induction of recombinant Hepatitis B virus HBc (1-149)-His protein self-assembly expressed in Escherichia coli BL21 (DE3) at 30 uM by TEM analysis relative to control; settings: filed as modulator, time 3-5 day, TDE = time-dependent effect
[5] = molecular target: T1, Cytochrome P450 1A2 (Homo sapiens, UniProt P05177); test: Inhibition of human liver microsome CYP1A2 using phenacetin as substrate incubated for 20 mins by LC-MS/MS with HPLC analysis; type: ADME, microsomes
T1 sequence (P05177 whole entry): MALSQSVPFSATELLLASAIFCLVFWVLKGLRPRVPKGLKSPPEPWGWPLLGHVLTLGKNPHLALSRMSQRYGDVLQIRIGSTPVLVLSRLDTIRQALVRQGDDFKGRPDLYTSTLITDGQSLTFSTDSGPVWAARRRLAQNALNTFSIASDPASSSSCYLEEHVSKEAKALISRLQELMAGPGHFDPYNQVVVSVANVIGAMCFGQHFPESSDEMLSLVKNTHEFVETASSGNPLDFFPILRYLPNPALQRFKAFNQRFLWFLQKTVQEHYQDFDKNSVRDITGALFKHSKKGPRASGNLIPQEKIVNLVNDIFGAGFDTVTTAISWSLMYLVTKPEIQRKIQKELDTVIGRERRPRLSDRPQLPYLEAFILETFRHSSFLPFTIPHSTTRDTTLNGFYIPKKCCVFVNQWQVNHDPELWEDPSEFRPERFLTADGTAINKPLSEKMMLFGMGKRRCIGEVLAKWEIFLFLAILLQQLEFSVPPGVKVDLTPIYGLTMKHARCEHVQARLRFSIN
Summary of the method: (§1)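 Cocktail-substrate assay in human liver microsomes; IC50 reported for CYP1A2, 2C9, 2C19, 2D6 and 3A4. n = 3, mean ± SD.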

[6] = molecular target: Cytochrome P450 2C9 (Homo sapiens, UniProt P11712); test: Inhibition of human liver microsome CYP2C9 using tolbutamide as substrate incubated for 20 mins by LC-MS/MS with HPLC analysis; type: ADME, microsomes; summary of the method: as §1
[7] = molecular target: Cytochrome P450 2C19 (Homo sapiens, UniProt P33261); test: Inhibition of human liver microsome CYP2C19 using S-mephenytoin as substrate incubated for 20 mins by LC-MS/MS with HPLC analysis; type: ADME, microsomes; summary of the method: as §1
[8] = molecular target: Cytochrome P450 2D6 (Homo sapiens, UniProt P10635); test: Inhibition of human liver microsome CYP2D6 using dextromethorphan as substrate incubated for 20 mins by LC-MS/MS with HPLC analysis; type: ADME, microsomes; summary of the method: as §1
[9] = molecular target: Cytochrome P450 3A4 (Homo sapiens, UniProt P08684); test: Inhibition of human liver microsome CYP3A4 using […] as substrate incubated for 20 mins by LC-MS/MS with HPLC analysis; type: ADME, microsomes; summary of the method: as §1
[10] = molecular target: Voltage-gated inwardly rectifying potassium channel KCNH2 (Homo sapiens, UniProt Q12809); test: Inhibition of human ERG by fluorescence polarization assay
[11] = Metabolic stability in rat liver microsomes assessed as compound remaining at 1 uM incubated for 30 mins by LC-MS/MS analysis; type: ADME, Microsome; settings: read-out: Stabilty
Summary of the method: (§2)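 Phase-I stability in rat or human liver microsomes, given as % remaining after 30 min, with half-life also derived. n = 3, mean ± SD.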

[12] = Metabolic stability in human liver microsomes assessed as compound remaining at 1 uM incubated for 30 mins by LC-MS/MS analysis; type: ADME, Microsome; settings: read-out: Stabilty; summary of the method: as §2
[13] = Metabolic stability in rat liver microsomes assessed as half life at 1 uM incubated for 30 mins by LC-MS/MS analysis; type: ADME, Microsome; summary of the method: as §2
[14] = Metabolic stability in human liver microsomes assessed as half life at 1 uM incubated for 30 mins by LC-MS/MS analysis; type: ADME, Microsome; summary of the method: as §2
[15] = Stability in rat plasma assessed as compound remaining at 5 uM incubated for 4 hrs by LC-MS/MS analysis; type: ADME, cell-free; settings: read-out: Stabilty
Summary of the method: (§3)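 Incubated in rat or human plasma at 37 °C for 4 h; result is % compound remaining. n = 3, mean ± SD.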

[16] = Stability in human plasma assessed as compound remaining at 5 uM incubated for 4 hrs by LC-MS/MS analysis; type: ADME, cell-free; settings: read-out: Stabilty; summary of the method: as §3
[17] = Protein binding in rat plasma at 5 uM incubated for 4 hrs by LC-MS/MS analysis; type: ADME, cell-free; settings: read-out: PPB (converted)
[18] = Protein binding in human plasma at 5 uM incubated for 4 hrs by LC-MS/MS analysis; type: ADME, cell-free; settings: read-out: PPB (converted)
[19] = Half life in Sprague-Dawley rat at 5 mg/kg, iv by LC-MS/MS analysis; type: ADME, organism-based; settings: in vivo
Summary of the method: (§4)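 Male SD rats, 5 mg/kg given i.v. or p.o.; plasma concentration–time courses followed. Parameters: Tmax, Cmax, terminal T1/2, AUClast, AUC to infinity, total plasma clearance, Vss, oral bioavailability (Ft). Values are mean ± SD of at least three independent experiments.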

[20] = AUClast in Sprague-Dawley rat at 5 mg/kg, iv by LC-MS/MS analysis; type: ADME, organism-based; set-up: route intravenous, time 0 - last, dose 5 mg/kg; settings: in vivo; summary of the method: as §4
[21] = AUC (0 to infinity) in Sprague-Dawley rat at 5 mg/kg, iv by LC-MS/MS analysis; type: ADME, organism-based; set-up: time infinity, route intravenous, dose 5 mg/kg; settings: in vivo; summary of the method: as §4
[22] = Clearance in Sprague-Dawley rat at 5 mg/kg, iv by LC-MS/MS analysis; type: ADME, organism-based; settings: in vivo; summary of the method: as §4
[23] = Volume of distribution at steady state in Sprague-Dawley rat at 5 mg/kg, iv by LC-MS/MS analysis; type: ADME, organism-based; settings: in vivo, read-out: Vdss; summary of the method: as §4
[24] = Tmax in Sprague-Dawley rat at 5 mg/kg, po by LC-MS/MS analysis; type: ADME, organism-based; settings: in vivo; summary of the method: as §4
[25] = Cmax in Sprague-Dawley rat at 5 mg/kg, po by LC-MS/MS analysis; type: ADME, organism-based; set-up: route oral, dose 5 mg/kg; settings: in vivo; summary of the method: as §4
[26] = Half life in Sprague-Dawley rat at 5 mg/kg, po by LC-MS/MS analysis; type: ADME, organism-based; settings: in vivo; summary of the method: as §4
[27] = AUClast in Sprague-Dawley rat at 5 mg/kg, po by LC-MS/MS analysis; type: ADME, organism-based; set-up: time 0 - last, route oral, dose 5 mg/kg; settings: in vivo; summary of the method: as §4
[28] = AUC (0 to infinity) in Sprague-Dawley rat at 5 mg/kg, po by LC-MS/MS analysis; type: ADME, organism-based; set-up: time infinity, route oral, dose 5 mg/kg; settings: in vivo; summary of the method: as §4
[29] = Oral bioavailability in Sprague-Dawley rat at 5 mg/kg by LC-MS/MS analysis; type: ADME, organism-based; settings: in vivo; summary of the method: as §4
[30] = system: Hepatitis B virus; test: Induction of recombinant Hepatitis B virus HBc (1-149)-His protein self-assembly expressed in Escherichia coli BL21 (DE3) assessed as long rod-shaped particles at 30 uM after 3 to 5 days of incubation by TEM analysis relative to control; settings: filed as modulator, time 3-5 day
[31] = system: Hepatitis B virus; test: Induction of recombinant Hepatitis B virus HBc (1-149)-His protein self-assembly expressed in Escherichia coli BL21 (DE3) assessed as longer tubular shaped particles at 30 uM after 3 to 5 days of incubation by TEM analysis relative to control; settings: filed as modulator, time 3-5 day
[32] = system: Hepatitis B virus; test: Induction of recombinant Hepatitis B virus HBc (1-149)-His protein self-assembly expressed in Escherichia coli BL21 (DE3) assessed as short rod-shaped particles at 30 uM after 12 hrs of incubation by TEM analysis relative to control; settings: filed as modulator
[33] = system: Hepatitis B virus; test: Induction of recombinant Hepatitis B virus HBc (1-149)-His protein self-assembly expressed in Escherichia coli BL21 (DE3) assessed as spherical shaped particles at 30 uM after 12 hrs of incubation by TEM analysis relative to control; settings: filed as modulator

Cytochrome P450 2D6, sequence (P10635 whole entry): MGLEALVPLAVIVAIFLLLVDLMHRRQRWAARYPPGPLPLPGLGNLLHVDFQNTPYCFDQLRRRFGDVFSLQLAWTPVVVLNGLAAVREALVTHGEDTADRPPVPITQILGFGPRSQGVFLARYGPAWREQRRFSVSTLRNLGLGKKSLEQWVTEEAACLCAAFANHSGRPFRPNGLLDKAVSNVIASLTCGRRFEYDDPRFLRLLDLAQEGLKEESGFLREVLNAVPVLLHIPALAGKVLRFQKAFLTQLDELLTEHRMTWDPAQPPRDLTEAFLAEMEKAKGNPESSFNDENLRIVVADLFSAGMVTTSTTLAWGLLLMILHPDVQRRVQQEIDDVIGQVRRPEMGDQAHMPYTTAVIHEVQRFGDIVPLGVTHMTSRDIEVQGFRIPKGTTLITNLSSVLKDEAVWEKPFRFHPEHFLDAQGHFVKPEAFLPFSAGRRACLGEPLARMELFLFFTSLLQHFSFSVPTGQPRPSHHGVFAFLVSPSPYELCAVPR
Cytochrome P450 2C19, sequence (P33261 whole entry): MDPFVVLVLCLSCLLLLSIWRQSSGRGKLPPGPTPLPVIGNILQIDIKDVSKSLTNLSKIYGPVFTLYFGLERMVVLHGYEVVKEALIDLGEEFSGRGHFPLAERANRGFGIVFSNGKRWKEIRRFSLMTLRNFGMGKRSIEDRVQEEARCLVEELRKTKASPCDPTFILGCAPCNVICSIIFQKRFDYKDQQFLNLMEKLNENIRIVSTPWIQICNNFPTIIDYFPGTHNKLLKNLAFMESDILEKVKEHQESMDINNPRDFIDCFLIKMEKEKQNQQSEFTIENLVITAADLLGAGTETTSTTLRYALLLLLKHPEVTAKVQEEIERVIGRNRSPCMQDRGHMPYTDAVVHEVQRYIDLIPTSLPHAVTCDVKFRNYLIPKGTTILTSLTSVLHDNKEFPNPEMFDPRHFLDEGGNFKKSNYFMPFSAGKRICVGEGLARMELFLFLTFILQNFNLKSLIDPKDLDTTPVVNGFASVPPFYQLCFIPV
Cytochrome P450 2C9, sequence (P11712 whole entry): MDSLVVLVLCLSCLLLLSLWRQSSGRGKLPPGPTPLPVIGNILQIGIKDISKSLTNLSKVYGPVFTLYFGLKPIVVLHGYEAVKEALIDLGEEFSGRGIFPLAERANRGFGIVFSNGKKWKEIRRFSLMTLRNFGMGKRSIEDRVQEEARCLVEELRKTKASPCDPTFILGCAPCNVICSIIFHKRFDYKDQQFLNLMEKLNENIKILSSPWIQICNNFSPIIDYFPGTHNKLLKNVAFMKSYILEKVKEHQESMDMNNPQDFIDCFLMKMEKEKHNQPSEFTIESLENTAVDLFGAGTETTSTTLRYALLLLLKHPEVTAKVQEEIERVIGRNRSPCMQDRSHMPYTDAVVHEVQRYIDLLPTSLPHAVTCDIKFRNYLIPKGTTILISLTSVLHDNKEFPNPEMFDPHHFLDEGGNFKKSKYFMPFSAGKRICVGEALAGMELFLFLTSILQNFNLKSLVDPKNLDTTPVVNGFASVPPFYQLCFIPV
Voltage-gated inwardly rectifying potassium channel KCNH2, sequence (Q12809 whole entry): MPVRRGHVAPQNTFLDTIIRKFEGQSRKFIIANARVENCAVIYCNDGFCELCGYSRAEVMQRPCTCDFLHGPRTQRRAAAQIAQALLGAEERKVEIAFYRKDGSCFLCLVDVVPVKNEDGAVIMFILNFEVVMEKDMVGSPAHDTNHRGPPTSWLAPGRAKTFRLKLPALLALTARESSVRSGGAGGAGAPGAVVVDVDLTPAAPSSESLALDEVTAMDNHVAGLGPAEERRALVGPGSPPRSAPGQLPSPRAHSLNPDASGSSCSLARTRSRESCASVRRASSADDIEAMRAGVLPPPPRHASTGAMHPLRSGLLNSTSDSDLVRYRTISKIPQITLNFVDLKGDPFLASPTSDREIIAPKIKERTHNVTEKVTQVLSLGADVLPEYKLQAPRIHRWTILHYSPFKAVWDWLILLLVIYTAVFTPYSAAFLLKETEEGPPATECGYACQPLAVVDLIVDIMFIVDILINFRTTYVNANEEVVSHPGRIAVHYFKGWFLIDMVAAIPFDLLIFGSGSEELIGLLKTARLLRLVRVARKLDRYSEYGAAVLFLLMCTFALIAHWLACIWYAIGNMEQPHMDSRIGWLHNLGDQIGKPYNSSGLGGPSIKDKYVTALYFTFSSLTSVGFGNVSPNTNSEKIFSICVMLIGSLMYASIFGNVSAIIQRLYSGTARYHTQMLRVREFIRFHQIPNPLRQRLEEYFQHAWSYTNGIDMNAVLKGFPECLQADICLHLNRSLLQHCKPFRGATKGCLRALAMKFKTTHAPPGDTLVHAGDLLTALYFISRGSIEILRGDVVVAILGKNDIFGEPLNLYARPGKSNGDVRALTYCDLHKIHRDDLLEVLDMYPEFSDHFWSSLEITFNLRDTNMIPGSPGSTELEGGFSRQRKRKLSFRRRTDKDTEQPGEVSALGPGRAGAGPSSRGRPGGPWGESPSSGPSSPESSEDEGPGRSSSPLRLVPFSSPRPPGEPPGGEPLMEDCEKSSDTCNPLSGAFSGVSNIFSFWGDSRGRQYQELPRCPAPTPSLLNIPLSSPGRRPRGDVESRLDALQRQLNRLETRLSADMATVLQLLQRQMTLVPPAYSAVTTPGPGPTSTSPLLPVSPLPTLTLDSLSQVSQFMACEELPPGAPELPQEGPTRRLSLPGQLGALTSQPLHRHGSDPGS
Cytochrome P450 3A4, sequence (P08684 whole entry): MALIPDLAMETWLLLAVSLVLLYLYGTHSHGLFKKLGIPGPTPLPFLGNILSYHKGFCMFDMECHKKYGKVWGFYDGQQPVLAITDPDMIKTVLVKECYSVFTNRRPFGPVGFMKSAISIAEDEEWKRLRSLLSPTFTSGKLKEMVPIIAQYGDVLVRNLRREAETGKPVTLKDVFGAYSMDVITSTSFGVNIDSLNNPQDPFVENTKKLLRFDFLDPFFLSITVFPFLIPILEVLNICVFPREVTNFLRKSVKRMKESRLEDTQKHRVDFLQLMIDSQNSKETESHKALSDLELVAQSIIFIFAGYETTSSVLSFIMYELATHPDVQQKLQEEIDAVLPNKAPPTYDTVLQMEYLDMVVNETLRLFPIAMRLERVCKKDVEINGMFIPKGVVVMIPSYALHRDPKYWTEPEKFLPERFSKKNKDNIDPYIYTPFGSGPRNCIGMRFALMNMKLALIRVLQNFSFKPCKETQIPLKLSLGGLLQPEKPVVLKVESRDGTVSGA

Nc1cc(F)c(S(=O)(=O)N2CCC(O)CC2)cc1C(=O)Nc1ccc(F)cc1
EC50 [1]: 0.57 µM
CC50 at 120 h [2]: 45.8 µM
selectivity ratio [3]: 80.4

Nc1cc(F)c(S(=O)(=O)N2CCC(O)CC2)cc1C(=O)Nc1ccc(C(F)(F)F)c(F)c1
EC50 [1]: > 3.3 µM
CC50 at 120 h [2]: 5.9 µM

Nc1cc(F)c(S(=O)(=O)N2CCC(O)CC2)cc1C(=O)Nc1ccc(Cl)c(C(F)(F)F)c1
EC50 [1]: > 3.3 µM
CC50 at 120 h [2]: 17.8 µM

N#Cc1cc(NC(=O)c2cc(S(=O)(=O)N3CCC(O)CC3)c(F)cc2N)ccc1F
EC50 [1]: 1.08 µM
CC50 at 120 h [2]: > 900 µM
selectivity ratio [3]: > 833

Nc1cc(F)c(S(=O)(=O)N2CCC(O)CC2)cc1C(=O)Nc1ccc(F)c(C(F)(F)F)c1
EC50 [1]: 2.18 µM
CC50 at 120 h [2]: 47.3 µM
selectivity ratio [3]: 21.7

Nc1cc(F)c(S(=O)(=O)N2CCC(O)CC2)cc1C(=O)Nc1ccc(F)c(F)c1
EC50 [1]: 0.3 µM
CC50 at 120 h [2]: 16 µM
selectivity ratio [3]: 53.3
inhibition [4]: Tde
IC50 [5]: > 100 µM
IC50 [6]: 25 µM
IC50 [7]: 18.3 µM
IC50 [8]: 29.3 µM
IC50 [9]: 41 µM
IC50 [10]: 50 µM
remaining at 0.5 h, 1 µM [11]: 67.9%
remaining at 0.5 h, 1 µM [12]: 68.1%
half-life at 1 µM [13]: 0.867 h
half-life at 1 µM [14]: 1.24 h
remaining at 4 h, 5 µM [15]: 84.6%
remaining at 4 h, 5 µM [16]: 93.6%
fraction unbound at 4 h, 5 µM [17]: 0.073
fraction unbound at 4 h, 5 µM [18]: 0.035
half-life [19]: 1.22 h
AUC(0-t) [20]: 2450 ng·h/mL
AUC(0-inf) [21]: 2500 ng·h/mL
clearance [22]: 34.2 mL/min/kg
Vd [23]: 2.88 L/kg
Tmax [24]: 1.67 h
Cmax [25]: 480 ng/mL
half-life [26]: 3.84 h
AUC(0-t) [27]: 2080 ng·h/mL
AUC(0-inf) [28]: 2100 ng·h/mL
bioavailability [29]: 84.2%
Activity [30]: Active
Activity [31]: Active
Activity [32]: Active
Activity [33]: Active

Nc1cc(F)c(S(=O)(=O)N2CCC(O)CC2)cc1C(=O)Nc1ccc(Cl)c(Cl)c1
EC50 [1]: 2.07 µM
CC50 at 120 h [2]: 20.4 µM
selectivity ratio [3]: 9.9

N#Cc1cc(NC(=O)c2cc(S(=O)(=O)N3CCC(O)CC3)c(F)cc2N)ccc1Cl
EC50 [1]: > 3.3 µM
CC50 at 120 h [2]: > 900 µM
